In test [1] the target is T1, Glycogen synthase kinase-3 (Homo sapiens, UniProt P49840+P49841). Nature of the test: Inhibition of glycogen synthase kinase-3 (GSK3-beta). The test is classed as protein assay. Summed up: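 GSK-3β (20 nM final) in HEPES pH 7.2 with 10 mM MgCl2, 0.1 mg/mL BSA, 1 mM DTT, 0.3 mg/mL heparin. Substrate 2.8 µM biotinylated phospho-primed GS peptide, with 2.5 µM ATP plus [γ-33P]-ATP. Stopped after 40 min with EDTA. Streptavidin SPA beads added and counted. Reported as pIC50.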
T1 sequence (P49840 whole entry, looked up): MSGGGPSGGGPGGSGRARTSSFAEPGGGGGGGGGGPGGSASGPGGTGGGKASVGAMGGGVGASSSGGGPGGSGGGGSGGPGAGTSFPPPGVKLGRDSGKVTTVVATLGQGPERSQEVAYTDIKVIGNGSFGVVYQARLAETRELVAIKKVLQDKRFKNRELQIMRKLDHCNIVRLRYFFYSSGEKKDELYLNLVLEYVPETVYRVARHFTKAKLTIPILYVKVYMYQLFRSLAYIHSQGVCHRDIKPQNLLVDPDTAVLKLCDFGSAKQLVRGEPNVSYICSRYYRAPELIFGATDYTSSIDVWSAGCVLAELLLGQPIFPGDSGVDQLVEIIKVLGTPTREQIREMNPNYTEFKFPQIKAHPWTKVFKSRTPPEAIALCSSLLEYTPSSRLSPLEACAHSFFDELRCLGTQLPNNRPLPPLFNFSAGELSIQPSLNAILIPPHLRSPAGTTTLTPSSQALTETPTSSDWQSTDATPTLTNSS
T1 sequence (P49841 whole entry, looked up): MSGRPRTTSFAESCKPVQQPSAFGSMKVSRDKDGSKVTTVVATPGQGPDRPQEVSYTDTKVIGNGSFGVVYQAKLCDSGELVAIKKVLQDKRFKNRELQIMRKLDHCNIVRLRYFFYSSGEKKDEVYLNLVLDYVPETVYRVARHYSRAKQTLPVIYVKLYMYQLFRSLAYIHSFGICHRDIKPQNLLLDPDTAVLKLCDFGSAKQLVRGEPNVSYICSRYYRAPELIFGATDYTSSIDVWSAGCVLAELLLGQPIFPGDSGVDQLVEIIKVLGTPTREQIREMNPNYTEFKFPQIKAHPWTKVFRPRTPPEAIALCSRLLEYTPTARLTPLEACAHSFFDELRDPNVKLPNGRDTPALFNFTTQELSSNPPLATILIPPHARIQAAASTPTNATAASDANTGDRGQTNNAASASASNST

Test [2] deals with T1, Glycogen synthase kinase-3. Put plainly: Maximal glycogen synthesis in rat L6 skeletal muscle cells in response to 1 uM insulin. Format: functional, cell-based. In short, it runs like this: (§1)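 Rat L6 muscle cells, with glycogen synthesis tracked as 14C-glucose incorporated into glycogen. Maximum glycogen produced by the compound is expressed as a percentage of the maximum produced by 1 µM insulin.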

Test [3] deals with MDCK. Put plainly: Cell permeation in MDCK cells. Format: functional, Canis lupus familiaris.
Test [4] deals with T1, Glycogen synthase kinase-3. Nature of the test: Stimulation of glycogen synthesis in rat skeletal muscle L6 cells.
The target of test [5] is T1, Glycogen synthase kinase-3. Nature of the test: Maximal glycogen synthesis in rat L6 skeletal muscle cells in response to 1 uM insulin (inactive). The test is classed as functional, cell-based. In short, it runs like this:
as §1

Each structure is given as a SMILES string. The source made the active and inactive calls. No cut-off for these calls is given here.

Usually EC50 stands for the concentration needed to bring the measured effect to its halfway point. A low value points to greater potency. For the compound `COc1cccc(-n2ncc3c(N/N=C/c4ccc(S(C)(=O)=O)cc4)ncnc32)c1` [PYRAZOLOPYRIMIDINE 2], the “Log IC50” value in test [1] is recorded as -8.6. The compound further had a Max in test [2] of 19%. In test [3], the Cell permeation was determined as 16.8 ×10⁻⁶ cm/s. In test [4], the EC50 turned out to be 310 nM.

For `Fc1ccc(/C=N/Nc2ncnc3c2cnn3-c2cccc3[nH]cnc23)cc1`, the “Log IC50” value in test [1] was -8.2. The same compound had a Max in test [2] of 57%. This compound also had a Cell permeation in test [3] of 9.2 ×10⁻⁶ cm/s. Also, the EC50 in test [4] came out at 230 nM.

Consider `Fc1ccc(/C=N/Nc2ncnc3c2cnn3-c2ccccc2)cc1`, for which the “Log IC50” value in test [1] is listed as -6.2. The Cell permeation in test [3] is 0.5 ×10⁻⁶ cm/s.

`COc1cccc(-n2ncc3c(N/N=C/c4ccncc4)ncnc32)c1` [GW784752X] gave a Max in test [2] of 37%. The compound further had a Cell permeation in test [3] of 12.7 ×10⁻⁶ cm/s. The EC50 in test [4] came out at 220 nM.

Consider `COc1cccc(-n2ncc3c(N/N=C/c4ccc(F)cc4)ncnc32)c1` [GW817396X], for which the “Log IC50” value in test [1] is listed as -8.1. In test [5], the Max entry is “inactive”. The Cell permeation in test [3] was 0.5 ×10⁻⁶ cm/s.

Regarding `O=C(O)c1ccc(/C=N/Nc2ncnc3c2cnn3-c2cccc3[nH]cnc23)cc1`, in test [1], the “Log IC50” value was -8.3. In addition, in test [2], the Max came out at 42%. The same compound showed a Cell permeation in test [3] of 1.7 ×10⁻⁶ cm/s. The compound also registered an EC50 in test [4] of 2730 nM.

For `COc1cccc(-n2ncc3c(N/N=C/c4ccc(C(=O)O)cc4)ncnc32)c1`, the “Log IC50” value in test [1] is recorded as -7.5. The compound also showed a Max in test [2] of 46%. The compound also yielded a Cell permeation in test [3] of 6.5 ×10⁻⁶ cm/s. The compound further had an EC50 in test [4] of 1880 nM.

On to `COc1cccc(-n2ncc3c(N/N=C/c4ccc(C(=O)NCCN(C)C)cc4)ncnc32)c1`, for which the “Log IC50” value in test [1] is recorded as -7.8. The Max in test [2] came to 26%. In test [3], the Cell permeation stood at 1.5 ×10⁻⁶ cm/s. The compound also had an EC50 in test [4] of 4000 nM.

For the compound `CN(C)CCNC(=O)c1ccc(/C=N/Nc2ncnc3c2cnn3-c2ccccc2)cc1`, the “Log IC50” value in test [1] is reported as -7.7. In test [3], this compound returned a Cell permeation of 9.8 ×10⁻⁶ cm/s.

`CS(=O)(=O)c1ccc(/C=N/Nc2ncnc3c2cnn3-c2cccc3[nH]cnc23)cc1`: the “Log IC50” value in test [1] is -8.3. The Max in test [2] was 54%. The compound further yielded a Cell permeation in test [3] of 6.1 ×10⁻⁶ cm/s. The compound further displayed an EC50 in test [4] of 240 nM.

On to `C(=N\Nc1ncnc2c1cnn2-c1ccccc1)/c1ccncc1`, for which the “Log IC50” value in test [1] is reported as -7. The compound also had a Max in test [2] of 48%. The same compound showed a Cell permeation in test [3] of 9.9 ×10⁻⁶ cm/s. Further, in test [4], the EC50 stood at 1220 nM.

Turning to `CN(C)CCNC(=O)c1ccc(/C=N/Nc2ncnc3c2cnn3-c2cccc3[nH]cnc23)cc1` [PYRAZOLOPYRIMIDINE 1], the “Log IC50” value in test [1] was -8.8. In addition, the Max in test [2] came to 76%. For the same compound, the Cell permeation in test [3] was determined as 1.5 ×10⁻⁶ cm/s. Also, the EC50 in test [4] came to 2330 nM.

As for `C(=N\Nc1ncnc2c1cnn2-c1cccc2[nH]cnc12)/c1ccncc1`, the “Log IC50” value in test [1] was -8.4. The compound also had a Max in test [2] of 45%. In test [3], this compound yielded a Cell permeation of 21.2 ×10⁻⁶ cm/s. Moreover, the EC50 in test [4] was found to be 110 nM.

(Values after ChEMBL document CHEMBL1147547, “Novel GSK-3 inhibitors with improved cellular activity” (Bioorg Med Chem Lett, 2004).)
